Data set [1] has as its target T1, Gastric inhibitory polypeptide receptor (Homo sapiens, UniProt P48546).
T1 sequence (P48546 whole entry): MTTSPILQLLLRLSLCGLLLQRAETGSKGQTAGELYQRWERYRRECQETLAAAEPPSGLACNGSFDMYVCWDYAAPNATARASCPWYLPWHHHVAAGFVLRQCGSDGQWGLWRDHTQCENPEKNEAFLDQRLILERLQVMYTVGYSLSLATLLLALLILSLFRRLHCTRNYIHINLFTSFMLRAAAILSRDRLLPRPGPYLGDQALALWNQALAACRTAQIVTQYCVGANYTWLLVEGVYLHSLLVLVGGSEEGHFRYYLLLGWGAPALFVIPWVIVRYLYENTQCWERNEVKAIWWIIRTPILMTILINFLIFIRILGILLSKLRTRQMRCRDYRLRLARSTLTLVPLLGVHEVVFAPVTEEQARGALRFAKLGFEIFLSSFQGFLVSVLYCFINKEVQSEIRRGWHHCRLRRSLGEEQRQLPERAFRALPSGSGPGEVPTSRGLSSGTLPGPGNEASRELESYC
The data set can be described thus: Agonist activity at human GIP receptor expressed in HEK293 cells assessed as cAMP accumulation after 30 mins by HTRF assay. Type of data set: functional, cell-based. (In general: cAMP levels reflect the balance of adenylyl cyclase and phosphodiesterase activity.)

The target of data set [2] is T2, Glucagon-like peptide 1 receptor (Homo sapiens, UniProt P43220). As to the kind of experiment: Displacement of [125I]GLP-1 from human GLP1R expressed in HEK293 cell membranes after 180 mins by microbeta counting method. In outline: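 Membranes from HEK-293 cells expressing human GLP-1 receptor (1 μg protein/well) were coated on WGA SPA beads. […] The buffer was HEPES pH 7.4 with EDTA, NaCl, MgCl2, CaCl2, protease inhibitors and 0.1% BSA. Plates were read after a 180 min delay.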
T2 sequence (P43220 whole entry): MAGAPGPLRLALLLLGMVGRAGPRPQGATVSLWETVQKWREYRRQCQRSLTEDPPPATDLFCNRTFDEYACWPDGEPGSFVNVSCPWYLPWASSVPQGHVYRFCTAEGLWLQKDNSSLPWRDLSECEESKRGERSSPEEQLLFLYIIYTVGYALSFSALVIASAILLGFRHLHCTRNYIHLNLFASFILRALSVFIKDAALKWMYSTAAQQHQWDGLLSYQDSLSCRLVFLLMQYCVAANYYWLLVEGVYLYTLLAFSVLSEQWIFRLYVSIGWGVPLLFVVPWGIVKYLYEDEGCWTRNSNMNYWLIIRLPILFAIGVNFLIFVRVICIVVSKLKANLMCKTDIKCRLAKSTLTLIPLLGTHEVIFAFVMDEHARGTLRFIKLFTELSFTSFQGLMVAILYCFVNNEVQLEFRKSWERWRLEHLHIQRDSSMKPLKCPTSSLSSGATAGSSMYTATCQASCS
Background: In a radioligand displacement assay an active substance lowers the binding of a labelled ligand.

The nature of data set [3]: Solubility in pH 4.5 acetate buffer at 10 mg/ml after 2 hrs by UPLC-UV analysis. In kind it is physicochemical. In outline:
(§1)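 Buffers were 100 mM sodium acetate pH 4.5 or 100 mM sodium phosphate pH 7.4, with or without 0.5% phenol. Solid peptide was dispersed at 10 mg/mL, with content corrected by UPLC-MS and ion chromatography, and gently agitated for 2 h. After centrifugation (15 min, 3000 rcf), the supernatant was diluted 1:10 and quantified by UPLC-UV against a DMSO standard curve.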

The target of a further data set is Glucagon receptor (Homo sapiens, UniProt P47871). As to the kind of experiment: Agonist activity at human glucagon receptor expressed in HEK293 cells assessed as cAMP accumulation after 30 mins by HTRF assay. In kind it is functional, cell-based.
Glucagon receptor, sequence (P47871 whole entry): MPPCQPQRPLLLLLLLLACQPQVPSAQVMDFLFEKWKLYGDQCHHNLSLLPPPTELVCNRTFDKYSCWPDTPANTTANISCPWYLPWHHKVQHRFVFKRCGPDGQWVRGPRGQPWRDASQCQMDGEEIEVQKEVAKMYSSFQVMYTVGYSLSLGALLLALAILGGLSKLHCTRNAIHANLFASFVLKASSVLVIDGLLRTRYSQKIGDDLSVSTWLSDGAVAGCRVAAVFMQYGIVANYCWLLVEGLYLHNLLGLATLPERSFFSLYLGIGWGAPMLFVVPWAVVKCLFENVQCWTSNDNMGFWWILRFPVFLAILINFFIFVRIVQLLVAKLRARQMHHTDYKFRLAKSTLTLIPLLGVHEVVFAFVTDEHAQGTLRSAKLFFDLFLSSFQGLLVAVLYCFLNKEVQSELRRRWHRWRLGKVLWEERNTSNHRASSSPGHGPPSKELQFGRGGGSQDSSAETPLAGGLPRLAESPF
Data set [4] is described as follows: Solubility in pH 4.5 acetate buffer at 10 mg/ml after 2 hrs in presence of 0.5% phenol by UPLC-UV analysis. In kind it is physicochemical. The method in brief: as §1
Data set [5] in a line: Solubility in pH 4.5 phosphate buffer at 10 mg/ml after 2 hrs in presence of 0.5% phenol by UPLC-UV analysis. In kind it is physicochemical.
The species entered for data set [6] is Homo sapiens. As to the kind of experiment: Selectivity ratio of EC50 for human glucagon receptor expressed in HEK293 cells to EC50 for human GLP1R expressed in HEK293 cells. In kind it is cell-based. The method in brief: (§2)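 HEK293 lines stably expressing human or monkey receptor were detached with accutase. Cells were resuspended at 400 000 cells/mL in HBSS/20 mM HEPES/0.1% BSA/2 mM IBMX and exposed to peptide for 30 min at room temperature. cAMP was read by HTRF (665/620 nm) after 1 h lysis.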

Data set [7] deals with T2, Glucagon-like peptide 1 receptor. As to the kind of experiment: Agonist activity at human GLP1R expressed in HEK293 cells assessed as cAMP accumulation after 30 mins by HTRF assay. Type of data set: functional, cell-based.
A short description of data set [8]: Solubility in pH 4.5 acetate buffer at 10 mg/ml after 2 hrs by UPLC-UV analysis.
The species named for data set [9] is Homo sapiens. The data set can be described thus: Selectivity ratio of EC50 for human GIP receptor expressed in HEK293 cells to EC50 for human GLP1R expressed in HEK293 cells. In kind it is cell-based. In outline:
as §2

This note sets out measurements from ChEMBL document CHEMBL4118251 (J Med Chem, 2018).

Peptide text beside a SMILES is read from it.

With `CC[C@H](C)[C@H](NC(=O)[C@H](Cc1ccccc1)NC(=O)[C@H](CC(C)C)NC(=O)[C@H](CCCCN)NC(=O)[C@H](C)NC(=O)[C@H](CS)NC(=O)[C@H](CCC(N)=O)NC(=O)[C@H](CCC(=O)O)NC(=O)[C@H](CC(=O)O)NC(=O)[C@H](CC(C)C)NC(=O)[C@H](CCC(N)=O)NC(=O)[C@H](CCCCN)NC(=O)[C@H](CO)NC(=O)[C@H](CC(C)C)NC(=O)[C@@H](N)CC(=O)O)C(=O)N[C@@H](CCC(=O)O)C(=O)N[C@@H](Cc1c[nH]c2ccccc12)C(=O)N[C@@H](CC(C)C)C(=O)N[C@@H](C)C(=O)N[C@@H](C)C(=O)NCC(=O)NCC(=O)N1CCC[C@H]1C(=O)N[C@@H](CO)C(=O)N[C@@H](CO)C(=O)NCC(=O)N[C@@H](C)C(=O)N1CCC[C@H]1C(=O)N1CCC[C@H]1C(=O)N1CCC[C@H]1C(=O)N[C@@H](CS)C(N)=O` (H-DLSKQLDEQCAKLFIEWLAAGGPSSGAPPPC-NH2), the EC50 in data set [1] was greater than 100000 nM. In addition, the IC50 in data set [2] came out at 1130 nM.

Take `CCCCCCCCCCCCCCCCC(=O)N[C@@H](CCC(=O)N[C@@H](CCC(=O)NCCCC[C@H](NC(=O)[C@H](CCC(N)=O)NC(=O)[C@H](CCCCN)NC(=O)[C@H](CO)NC(=O)[C@H](CC(C)C)NC(=O)[C@H](CC(=O)O)NC(=O)[C@H](CO)NC(=O)[C@@H](NC(=O)[C@H](Cc1ccccc1)NC(=O)[C@@H](NC(=O)CNC(=O)[C@H](CCC(N)=O)NC(=O)C(C)(C)NC(=O)[C@@H](N)Cc1cnc[nH]1)[C@@H](C)O)[C@@H](C)O)C(=O)N[C@@H](CC(=O)O)C(=O)N[C@@H](CCC(=O)O)C(=O)N[C@@H](CCC(N)=O)C(=O)N[C@@H](CCCNC(=N)N)C(=O)N[C@@H](C)C(=O)N[C@@H](CCCCN)C(=O)N[C@@H](CC(C)C)C(=O)N[C@@H](Cc1ccccc1)C(=O)N[C@H](C(=O)N[C@@H](CCC(=O)O)C(=O)N[C@@H](Cc1c[nH]c2ccccc12)C(=O)N[C@@H](CC(C)C)C(=O)NC(C)(C)C(=O)N[C@@H](C)C(=O)NCC(=O)NCC(=O)N1CCC[C@H]1C(=O)N[C@@H](CO)C(=O)N[C@@H](CO)C(=O)NCC(=O)N[C@@H](C)C(=O)N1CCC[C@H]1C(=O)N1CCC[C@H]1C(=O)N1CCC[C@H]1C(=O)N[C@@H](CO)C(N)=O)[C@@H](C)CC)C(=O)O)C(=O)O`: the solubility at 2 h is no less than 10000 µg/mL in data set [3], 1200 µg/mL in [4], no less than 10000 µg/mL in [5] and no less than 10000 µg/mL in [8]. The 50% effective concentration (EC50) came out at 0.0276 nM at Glucagon receptor, 2.03 nM in [1] and 2.2 pM in [7]. The Ratio EC50 in the data set filed under Homo sapiens [6] was 13.

In [2], `CC[C@H](C)[C@H](NC(=O)[C@H](Cc1ccccc1)NC(=O)[C@H](CC(C)C)NC(=O)[C@H](CCCCN)NC(=O)[C@H](C)NC(=O)[C@H](CCCNC(=N)N)NC(=O)[C@H](CCC(N)=O)NC(=O)[C@H](CCC(=O)O)NC(=O)[C@H](CC(=O)O)NC(=O)[C@H](CC(C)C)NC(=O)[C@H](CCC(N)=O)NC(=O)[C@H](CCCCN)NC(=O)[C@H](CO)NC(=O)[C@H](CC(C)C)NC(=O)[C@H](CC(=O)O)NC(=O)[C@H](CO)NC(=O)[C@@H](NC(=O)[C@H](Cc1ccccc1)NC(=O)[C@@H](NC(=O)CNC(=O)[C@H](CCC(N)=O)NC(=O)C(C)(C)NC(=O)[C@@H](N)Cc1cnc[nH]1)[C@@H](C)O)[C@@H](C)O)C(=O)N[C@@H](CCC(=O)O)C(=O)N[C@@H](Cc1c[nH]c2ccccc12)C(=O)N[C@@H](CC(C)C)C(=O)NC(C)(C)C(=O)N[C@@H](C)C(=O)NCC(=O)NCC(=O)N1CCC[C@H]1C(=O)N[C@@H](CO)C(=O)N[C@@H](CO)C(=O)NCC(=O)N[C@@H](C)C(=O)N1CCC[C@H]1C(=O)N1CCC[C@H]1C(=O)N1CCC[C@H]1C(=O)N[C@@H](CO)C(N)=O` came in with a half-maximal inhibitory concentration (IC50) of 26 nM. In other words, the double-digit nanomolar range.

For `CCCCCCCCCCCCCCCCCCC(=O)N[C@@H](CCC(=O)NCCCC[C@H](NC(=O)[C@H](CCC(N)=O)NC(=O)[C@H](CCCCN)NC(=O)[C@H](CO)NC(=O)[C@H](CC(C)C)NC(=O)[C@H](CC(=O)O)NC(=O)[C@H](CO)NC(=O)[C@@H](NC(=O)[C@H](Cc1ccccc1)NC(=O)[C@@H](NC(=O)CNC(=O)[C@H](CCC(N)=O)NC(=O)C(C)(C)NC(=O)[C@@H](N)Cc1cnc[nH]1)[C@@H](C)O)[C@@H](C)O)C(=O)N[C@@H](CC(=O)O)C(=O)N[C@@H](CCC(=O)O)C(=O)N[C@@H](CCC(N)=O)C(=O)N[C@@H](CCCNC(=N)N)C(=O)N[C@@H](C)C(=O)N[C@@H](CCCCN)C(=O)N[C@@H](CC(C)C)C(=O)N[C@@H](Cc1ccccc1)C(=O)N[C@H](C(=O)N[C@@H](CCC(=O)O)C(=O)N[C@@H](Cc1c[nH]c2ccccc12)C(=O)N[C@@H](CC(C)C)C(=O)NC(C)(C)C(=O)N[C@@H](C)C(=O)NCC(=O)NCC(=O)N1CCC[C@H]1C(=O)N[C@@H](CO)C(=O)N[C@@H](CO)C(=O)NCC(=O)N[C@@H](C)C(=O)N1CCC[C@H]1C(=O)N1CCC[C@H]1C(=O)N1CCC[C@H]1C(=O)N[C@@H](CO)C(N)=O)[C@@H](C)CC)C(=O)O`, the results for the EC50 (on Glucagon receptor; in data set [1]; in data set [7]) were 0.0067 nM, 0.102 nM and 1.4 pM, respectively. Besides, the Ratio EC50 was 5 in the data set filed under Homo sapiens [6] and 73 in the data set listed under Homo sapiens [9].

The term EC50 denotes the midpoint of the concentration-response curve. As a reminder, the IC50 is the concentration at which inhibition is half-maximal. Lower therefore signals greater potency. Usually solubility stands for the dissolved amount per volume that the medium holds.
